Active and inactive are the calls of the source.
Columns and labels:
Trypanosoma cruzi [1] = experiment: Antitrypanosomal activity against blood trypomastigote forms of Trypanosoma cruzi infected in BALB/c mouse assessed as decrease in parasitemia at 5 mg/kg, ip administered 7 days post infection once daily for 5 days measured on day 22 post infection by […] relative to control; type: functional, organism-based; set-up: dose 5 mg/kg
Procedure, shortened: (§1)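 Female BALB/c mice (6–8 weeks, five per group) were infected ip with 1 × 10^3 bloodstream forms and treated ip in saline on days 7–12 post-infection; controls received vehicle. Every two days, 5 μL tail blood was diluted 1:15 in citrate/lysis buffer (pH 7.2) and parasites counted in a Neubauer chamber. Decrease is relative to the untreated infected group.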

[2] = Selectivity index, ratio of IC50 for african green monkey Vero cells to IC50 for epimastigote form of Trypanosoma cruzi; type: toxicity, cell-based; details: Vero cells (versus epimastigote form of Trypanosoma cruzi), read-out: Ratio IC50
Trypanosoma cruzi [3] = experiment: Antitrypanosomal activity against epimastigote form of Trypanosoma cruzi assessed as inhibition of parasite growth; type: functional, organism-based
Procedure, shortened: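 Exponential-phase epimastigotes at 2 × 10^6 parasites/mL were exposed to 1, 10, 25, 50 and 100 μM compound in medium containing 0.01% DMSO. Parasites were counted by hemocytometer at 24, 48 and 72 h.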

Trypanosoma cruzi [4] = experiment: Antitrypanosomal activity against blood trypomastigote forms of Trypanosoma cruzi infected in BALB/c mouse assessed as decrease in parasitemia at 5 mg/kg, ip administered 7 days post infection once daily for 5 days measured after 40 days post infection by […] relative to control; type: functional; set-up: scale not given: the % may be the effect or the level left; details: route intraperitoneal; procedure, shortened: as §1
Trypanosoma cruzi [5] = experiment: Antitrypanosomal activity against blood trypomastigote forms of Trypanosoma cruzi infected in BALB/c mouse assessed as decrease in anti-parasite antibodies level at 5 mg/kg, ip administered 7 days post infection once daily for 5 days measured after […] by ELISA relative to control; type: functional, organism-based; set-up: dose 5 mg/kg
Procedure, shortened: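 Female BALB/c mice (6–8 weeks) were infected ip; groups of four received ip treatment days 7–12 post-infection. Sera taken on days 40 and 90 were diluted 1:100 and run in ELISA against excreted Fe-SOD antigen from epimastigotes, read at 490 nm. Cutoff was the mean of negative controls plus 3 SD. The change was taken as absorbance on day 90 minus day 40.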

Trypanosoma cruzi [6] = experiment: Antitrypanosomal activity against blood trypomastigote forms of Trypanosoma cruzi infected in BALB/c mouse assessed as mouse survival rate at 1 mg/kg, ip administered 7 days postinfection once daily for 5 days; type: functional
Procedure, shortened: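 T. cruzi Maracay strain; groups of five female BALB/c mice (6–8 weeks, 25–30 g) infected ip with 1 × 10³ bloodstream forms. Starting day 7 post-infection, ip dosing at 1 mg/kg/day in saline for five consecutive days; infected controls received vehicle. Mortality recorded over the study alongside parasitemia, which was counted every two days from tail blood in a Neubauer chamber.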

Trypanosoma cruzi [7] = experiment: Antitrypanosomal activity against Trypanosoma cruzi epimastigotes assessed as increase in vacuolization at IC25 concentration after 72 hrs by transmission electron microscopy; type: functional, organism-based
Procedure, shortened: (§2)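 Epimastigotes at 5 × 10^6 cells/mL were exposed to test compounds at their IC25 for 72 h. Morphology was assessed by transmission electron microscopy against untreated parasites.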

Trypanosoma cruzi [8] = experiment: Antitrypanosomal activity against metacyclic forms of Trypanosoma cruzi infected in vero cells assessed as decrease in trypomastigotes at IC25 concentration after 12 hrs; type: functional; set-up: scale not given: the % may be the effect or the level left
Procedure, shortened: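 Vero cells were seeded at 1 × 10^5 per well on coverslips, grown 2 days, then infected with metacyclic forms at 10:1. Compounds at IC25 were added at infection for 12 h at 37 °C, 5% CO2, then washed out. Cultures were kept 10 days with medium renewed every 48 h. Trypomastigotes released into the medium were counted.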

Trypanosoma cruzi [9] = experiment: Antitrypanosomal activity against Trypanosoma cruzi epimastigotes assessed as shrinkage of the protozoa at IC25 concentration after 72 hrs by transmission electron microscopy; type: functional, organism-based; procedure, shortened: as §2
Vero = experiment: Cytotoxicity against african green monkey Vero cells assessed as cell viability after 72 hrs by FACS analysis; type: cell-based; details: Chlorocebus sabaeus
Mus musculus = experiment: Toxicity in BALB/c mouse assessed as mortality at 5 mg/kg, ip; type: organism-based; set-up: dose 5 mg/kg, route intraperitoneal; details: in vivo
Trypanosoma cruzi [10] = experiment: Antitrypanosomal activity against metacyclic forms of Trypanosoma cruzi infected in vero cells assessed as inhibition of infection at IC25 concentration after 12 hrs; type: functional
Procedure, shortened: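 Vero cells were seeded at 1 × 10^5 per well on coverslips, grown 2 days, and infected with metacyclic forms at 10:1, with compounds at IC25 present for 12 h at 37 °C. After washing, cultures were grown 10 days. Methanol-fixed, Giemsa-stained cells (>100 per sample) were scored for percent infected and amastigotes per cell. Results are means of four determinations.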

Trypanosoma cruzi [11] = experiment: Antitrypanosomal activity against Trypanosoma cruzi epimastigotes assessed as cytoplasmic membrane burst at IC25 concentration after 72 hrs by transmission electron microscopy; type: functional, organism-based; procedure, shortened: as §2
Trypanosoma cruzi [12] = experiment: Antitrypanosomal activity against Trypanosoma cruzi epimastigotes assessed as undulating cytoplasm membrane at IC25 concentration after 72 hrs by transmission electron microscopy; type: functional, organism-based; procedure, shortened: as §2
Trypanosoma cruzi [13] = experiment: Antitrypanosomal activity against Trypanosoma cruzi epimastigotes assessed as dilated mitochondria at IC25 concentration after 72 hrs by transmission electron microscopy; type: functional, organism-based; procedure, shortened: as §2
Trypanosoma cruzi [14] = experiment: Antitrypanosomal activity against Trypanosoma cruzi epimastigotes assessed as star-shaped and wavy cytoplasm membrane at IC25 concentration after 72 hrs by transmission electron microscopy; type: functional, organism-based; procedure, shortened: as §2

Compound | Activity (Trypanosoma cruzi [1]) | selectivity ratio [2] | IC50 (Trypanosoma cruzi [3]) [µM] | Activity (Trypanosoma cruzi [4]) [%] | Activity (Trypanosoma cruzi [5]) | Activity (Trypanosoma cruzi [6]) | Activity (Trypanosoma cruzi [7]) | Activity (Trypanosoma cruzi [8]) [%] | Activity (Trypanosoma cruzi [9]) | IC50 (Vero) [µM] | Activity (Mus musculus) | inhibition (INH) (Trypanosoma cruzi [10]) [%] | Activity (Trypanosoma cruzi [11]) | Activity (Trypanosoma cruzi [12]) | Activity (Trypanosoma cruzi [13]) | Activity (Trypanosoma cruzi [14]) | survival at 1 mg/kg (Trypanosoma cruzi [6]; route intraperitoneal) [%]
CC(=O)O[C@H]1[C@H](Oc2c(-c3ccc(O)c(O)c3)oc3cc(O[C@H]4O[C@H](C)[C@@H](O)[C@H](O)[C@@H]4O)cc(O)c3c2=O)O[C@H](CO)[C@@H](O)[C@@H]1O | Active | > 36.6 | 27.3 | 23 | Active | Active | Active | 58 | Active | > 1000 | Non-toxic | 65 |  |  |  |  | 
O=c1c(O[C@@H]2O[C@H](CO)[C@@H](O)[C@H](O)[C@H]2O)c(-c2ccc(O)cc2)oc2cc(O)cc(O)c12 [ASTRAGALIN] | Active | 11.1 | 15.7 | 23 | Active | Active | Active | 65 | Active | 174 | Non-toxic | 64 | Active | Active |  |  | 
CC(=O)O[C@H]1[C@H](Oc2c(-c3ccc(O)cc3)oc3cc(O)cc(O)c3c2=O)O[C@H](CO)[C@@H](O)[C@@H]1O | Active | 45.2 | 6.5 | 23 | Active | Active | Active | 78 | Active | 294 | Non-toxic | 88 | Active | Active | Active |  | 
CC(=O)O[C@H]1[C@H](Oc2c(-c3ccc(O)cc3)oc3cc(O[C@@H]4O[C@H](CO)[C@@H](O)[C@H](O)[C@H]4O)cc(O)c3c2=O)O[C@H](CO)[C@@H](O)[C@@H]1O | Active | > 46.1 | 21.7 | 23 | Active | Active | Active | 77 | Active | > 1000 | Non-toxic | 85 |  |  |  |  | 
CC(=O)OC[C@H]1O[C@@H](Oc2c(-c3ccc(OC(C)=O)cc3)oc3cc(OC(C)=O)cc(OC(C)=O)c3c2=O)[C@H](OC(C)=O)[C@@H](OC(C)=O)[C@@H]1OC(C)=O [ASTRAGALIN HEPTAACETATE] | Active | 205 | 0.8 | 23 | Active | Active | Active | 95 | Active | 164 | Non-toxic | 91 |  |  |  |  | 
C[C@H]1O[C@H](Oc2cc(O)c3c(=O)c(O[C@@H]4O[C@H](CO)[C@@H](O)[C@H](O)[C@H]4O)c(-c4ccc(O)c(O)c4)oc3c2)[C@@H](O)[C@@H](O)[C@@H]1O [PETIOLAROSIDE] | Active | > 33 | 30.3 | 23 | Active | Active | Active | 72 | Active | > 1000 | Non-toxic | 68 |  |  |  |  | 
CC(=O)OC[C@H]1O[C@@H](Oc2cc(OC(C)=O)c3c(=O)c(O[C@@H]4O[C@H](COC(C)=O)[C@@H](OC(C)=O)[C@H](OC(C)=O)[C@H]4OC(C)=O)c(-c4ccc(OC(C)=O)cc4)oc3c2)[C@H](OC(C)=O)[C@@H](OC(C)=O)[C@@H]1OC(C)=O [PAEONOSIDE DECAACETATE] | Active | > 58.1 | 17.2 | 23 | Active | Active | Active | 85 | Active | > 1000 | Non-toxic | 82 | Active | Active |  | Active | 
O=C(Cn1ccnc1[N+](=O)[O-])NCc1ccccc1 [BENZNIDAZOLE] |  |  |  |  |  |  |  | 37 |  |  |  | 39 |  |  |  |  | 80
